Converted amounts (≈) assume the structure as drawn. The source made the active and inactive calls. The calls are words filed in the database; no cut-off is given here.
Experiments:
Staphylococcus aureus [1] = assay: Antibacterial activity against methicillin-resistant Staphylococcus aureus ATCC 43300 during logarithmic growth phase by macrodilution method; type: functional
[2] = Cmax in cage fluid of Albino guiena pig at 12.5 mg/kg, ip after 12 hrs; type: ADME, organism-based, Cavia porcellus, Interstitial fluid; design: dose 12.5 mg/kg, route intraperitoneal; conditions: guinea pig
Staphylococcus aureus [3] = assay: Antibacterial activity against 1 x10'6 to 5 x10^6 CFU/ml methicillin-resistant Staphylococcus aureus ATCC 43300 assessed as log decrease in bacterial count at MIC after 6 hrs by time kill study; type: functional
How it was run: (§1)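 MRSA inoculum of 1 × 10^6 to 5 × 10^6 CFU/ml in 10 ml Mueller-Hinton broth. Drug at 1× and 4× MIC; drug-free growth control. Incubated at 37°C. Aliquots plated on Mueller-Hinton agar at 0, 6 and 24 h. Quantification limit 200 CFU/ml. Mean log10 CFU/ml reduction ± SD.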

[4] = AUC (0 to 24 hrs) in cage fluid of Albino guiena pig at 12.5 mg/kg, ip; type: ADME, organism-based, Cavia porcellus; design: time < 24 hr, dose 12.5 mg/kg, route intraperitoneal; conditions: guinea pig
Staphylococcus aureus [5] = assay: Antibacterial activity against methicillin-resistant Staphylococcus aureus ATCC 43300 infected in Albino guiena pig assessed as no. of culture-negative cage fluid samples at 12.5 mg/kg measured on day 10 postinfection; type: functional
How it was run: (§2)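 Same guinea pig cage infection and intraperitoneal 4-day, twice-daily regimen. Cage fluid cultured on day 4 and day 10. Result is the number of cage fluid samples without detectable MRSA growth over the total cages per group.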

Staphylococcus aureus [6] = assay: Antibacterial activity against 1 x10'6 to 5 x10^6 CFU/ml methicillin-resistant Staphylococcus aureus ATCC 43300 assessed as log decrease in bacterial count at 4 times MIC after 6 hrs by time kill study; type: functional; how it was run: as §1
Staphylococcus aureus [7] = assay: Antibacterial activity against methicillin-resistant Staphylococcus aureus ATCC 43300 infected in Albino guiena pig assessed as decrease in planktonic bacterial counts in cage fluid at 12.5 mg/kg after measured on day 10 postinfection; type: functional
How it was run: (§3)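 Guinea pig subcutaneous cage model infected with 2 × 10^4 CFU MRSA. Intraperitoneal dosing every 12 h for 4 days, starting day 1. Cage-fluid CFU counted on day 1, day 4 (before last dose) and day 10. Δlog10 CFU/ml is day 4 or day 10 minus day 1. Quantification limit 1,000 CFU/ml; negatives set to 3 log10. Median and IQR.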

[8] = Cmin in cage fluid of Albino guiena pig at 12.5 mg/kg, ip after 12 hrs; type: ADME, organism-based, Cavia porcellus; design: dose 12.5 mg/kg, route intraperitoneal; conditions: guinea pig, read-out: Cmin
Staphylococcus aureus [9] = assay: Antibacterial activity against methicillin-resistant Staphylococcus aureus ATCC 43300 by macrodilution method; type: functional
How it was run: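 Broth macrodilution MIC in Mueller-Hinton broth per CLSI. Inoculum 1 × 10^5 to 5 × 10^5 CFU/ml. Ten twofold drug dilutions, 18 h at 37°C without shaking. MIC is the lowest concentration with no visible growth. Triplicate.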

Staphylococcus aureus [10] = assay: Antibacterial activity against methicillin-resistant Staphylococcus aureus ATCC 43300 infected in Albino guiena pig assessed as decrease in planktonic bacterial counts in cage fluid at 12.5 mg/kg measured on day 4 postinfection; type: functional; how it was run: as §3
Staphylococcus aureus [11] = assay: Antibacterial activity against 1 x10'6 to 5 x10^6 CFU/ml methicillin-resistant Staphylococcus aureus ATCC 43300 assessed as bacterial regrowth after 24 hrs by time kill study; type: functional, organism-based; how it was run: as §1
Staphylococcus aureus [12] = assay: Antibacterial activity against methicillin-resistant Staphylococcus aureus ATCC 43300 during stationary growth phase by macrodilution method; type: functional
Staphylococcus aureus [13] = assay: Antibacterial activity against 1 x10'6 to 5 x10^6 CFU/ml methicillin-resistant Staphylococcus aureus ATCC 43300 assessed as percent resistant isolates at MIC after 24 hrs by time kill study; type: functional
Staphylococcus aureus [14] = assay: Antibacterial activity against methicillin-resistant Staphylococcus aureus ATCC 43300 infected in Albino guiena pig assessed as no. of culture-negative cage fluid samples at 12.5 mg/kg measured on day 4 postinfection; type: functional; how it was run: as §2
[15] = Tmax in cage fluid of Albino guiena pig at 12.5 mg/kg, ip; type: ADME, organism-based, Cavia porcellus; design: dose 12.5 mg/kg, route intraperitoneal; conditions: guinea pig

## CO[C@H]1/C=C/O[C@@]2(C)Oc3c(C)c(O)c4c(O)c(c(/C=N/N5CCN(C)CC5)c(O)c4c3C2=O)NC(=O)/C(C)=C\C=C\[C@H](C)[C@H](O)[C@@H](C)[C@@H](O)[C@@H](C)[C@H](OC(C)=O)[C@@H]1C [RIFAMPIN]
Staphylococcus aureus [1]
  MBC: 0.08 µg/mL (≈ 0.0972 µM)
[2]
  Cmax: 1000 ng/mL
Staphylococcus aureus [3]
  log10CFU/ml: 0.5
[4]
  AUC(0-t) at 24 h: 4600 ng·h/mL
Staphylococcus aureus [5]
  Activity: 92%
Staphylococcus aureus [6]
  log10CFU/ml: 0.5
Staphylococcus aureus [7]
  log10CFU/ml: <3
[8]
  concentration at 12 h: 100 ng/mL
Staphylococcus aureus [9]
  MIC: 0.01 µg/mL (≈ 0.0122 µM)
Staphylococcus aureus [10]
  log10CFU/ml: 3.1
Staphylococcus aureus [11]
  Activity: inactive
Staphylococcus aureus [12]
  MBC: 2.5 µg/mL (≈ 3.04 µM)
Staphylococcus aureus [13]
  Activity: 94%
Staphylococcus aureus [14]
  Activity: 50%
[15]
  Tmax: 2.1 h
